Sampled rows, rich in hits. Any-hit rate of the full collection: about 0.79%.
PKA-R2B activ: PKA-R2B complex activation | hit rate 0.079% among 340,000 | activation, % at 11.4 µM | P22694+P31323 | PKA-R2B holoenzyme dissociation, Cy5-IP20 fluorescence polarization; R2B truncated from residue 108, S112A mutant; 0% DMSO only, 100% 113 µM cGMP;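 active = activation above a cutoff set at the mean over all compounds plus 3 SD, cut at about 18% in these data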;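 also: higher means more holoenzyme dissociation and a rise in polarization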
Rin1-Abl PPI inh: inhibitors of human Rin1-Abl protein interaction. inhibition, % at 7.35 µM. TR-FRET Rin1/Abl binding, biochemical. hit rate 0.4% among 360,000. AID 588664; in the data active = inhibition above about 5%, passing the limit was not always enough
PKA-R1A activ: PKA-R1A complex activation; hit rate 0.083% among 340,000; PKA-R1A dissociation, Cy5-IP20 fluorescence polarization; scaled: DMSO 0%, 113 µM cGMP 100%; activation, % at 11.4 µM;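 active = percent activation above the mean of all tested compounds plus 3 SD, cut at about 19% in these data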;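 also: higher means more PKAc released from R1A so a rise in polarization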
UCH37 inh: blocks the human deubiquitinase UCH37; inhibition, % (concentration not given with the values); purified proteasome/UCH37, Ub-AMC cleavage fluorescence; Q9Y5K5; hit rate 0.33% among 330,000;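 active = mean inhibition over replicate wells above about 20%, limit read from the data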
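Material: human UCH37 enzyme supplied as purified proteasome complex. Measure: % inhibition of Ub-AMC cleavage fluorescence. Medium: pH 7.4 Tris-HCl (50 mM) with ovalbumin, ATP-MgCl2, DTT. Times: 30 min preincubation with enzyme, 25 min cleavage at room temperature. Detection: AMC fluorescence intensity at 355/460 nm.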
Rin1 Abl conf: Rin1-Abl interaction inhibition confirmation. shares compounds with Rin1-Abl PPI inh. TR-FRET Rin1-Abl binding, purified proteins. inhibition, % at 7.35 µM. hit rate 49% among 1,300
GFP quencher: quenches GFP fluorescence, counter-screen for Rin1-Abl inhibitors; shares compounds with Rin1-Abl PPI inh; inhibitors/quenchers counterscreen; inhibition, % at 6.75 µM; hit rate 8.5% among 1,300; AID 602125;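 also: ABL1-eGFP fusion protein alone without its partner RIN1-SBP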
GFP quench DR: GFP fluorescence interference dose response. shares compounds with Rin1-Abl PPI inh. GFP fluorescence interference/quenching counterscreen. IC50, µM. 230 tested, under 10 active. AID 602182; call rule not given here;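 also: ABL1-eGFP fusion protein alone without its RIN1 binding partner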
Of the large screens only hits and unclear results are named; the others gave an inactive call (follow-up assays come after a bar, where shown). Rule as the data show it, unless noted: active = inhibition above about 6.5%; inactive = the rest.

CCOC(=O)[C@H]1[C@H]2COc3ccc(OC)cc3[C@@H]2N2C(=O)CN(Cc3ccco3)C(=O)[C@@]12C	none
CCc1nc2c(OCC(=O)N3CCOCC3)cccn2c1N(C)C(=O)COc1ccccc1	none (no result: PKA-R2B activ, PKA-R1A activ, UCH37 inh)
C=CCN(Cc1ccc(Br)s1)C(=O)c1ccc(OCc2c(C)noc2C)cc1	none (no result: UCH37 inh)
CC(C)NC(=O)CC1C(=O)NCCN1CC(c1ccccc1)c1ccccc1 (stereo not given)	Rin1-Abl PPI inh 8.7 | Rin1 Abl conf inactive | GFP quencher inactive
COc1ccc(C2C(C(C)=O)=C(C)Nc3ncnn32)c(OC)c1OC (stereo not given)	none
Cc1ccc(C(=O)N2CCCC(CCC(=O)N3CCN(c4ccccn4)CC3)C2)cc1C (stereo not given)	Rin1-Abl PPI inh 9.4 | Rin1 Abl conf inactive | GFP quencher inactive
O=C(Nc1cc(Cl)cc(Cl)c1)C1CCC(=O)N1Cc1ccccc1Cl (stereo not given)	none
Cc1cc(C)n(-c2cc(Cl)cc(Cl)c2)c(=O)c1C#N	Rin1-Abl PPI inh 8.3 | Rin1 Abl conf inactive | GFP quencher inactive
O=c1c(CO)cc(CO)cc(CO)c1O	Rin1-Abl PPI inh 31 | Rin1 Abl conf 30 | GFP quencher 13
CC(C)NC(=O)CSc1nnc2sc3ccccc3n12	none
CCC(=O)Oc1ccc2c(=O)c(-c3ccc4ccccc4n3)c(CC)oc2c1C	none
CCC(C)N1C(=O)CCC1C(=O)N1CCN(c2ccccc2F)CC1 (stereo not given)	Rin1-Abl PPI inh 5.3 | Rin1 Abl conf inactive | GFP quencher inactive
CN1CCC(N(C)C(=O)c2sc3cc(F)ccc3c2Cl)CC1	none
Cn1c(=O)[nH]c(=O)c2c1nc(NCc1ccco1)n2Cc1ccccc1Cl	Rin1-Abl PPI inh 13 | Rin1 Abl conf 18 | GFP quencher inactive | GFP quench DR inactive
CCOC(=O)CN(C(=O)COc1nc(C)cc(C)c1C#N)c1cccc(Cl)c1	none
O=C(Nc1ccn(CCCN2CCN(c3ncccn3)CC2)c(=O)n1)OCc1ccccc1	Rin1-Abl PPI inh 8.5 (no result: UCH37 inh) | Rin1 Abl conf 11 | GFP quencher inactive
CC1=C(C(=O)OC(C)C)C2(O)C(=O)c3ccccc3C2(O)N1 (stereo not given)	Rin1-Abl PPI inh 13 | Rin1 Abl conf inactive | GFP quencher inactive
COc1ccccc1CNc1nc(NCCNC(C)=O)c2sccc2n1	Rin1-Abl PPI inh 19 (no result: PKA-R2B activ, PKA-R1A activ, UCH37 inh) | Rin1 Abl conf 15 | GFP quencher inactive
COc1ccc(C(=O)NC2CCN(CC(=O)NC3CCCCC3)CC2)cc1	none
COc1ccc(C(=O)NCCC2=CCCCC2)cc1	none
CN=c1scc(-c2cccs2)n1/N=C/c1ccc(O)c(O)c1O	Rin1-Abl PPI inh 8.8 (no result: UCH37 inh) | Rin1 Abl conf 9.7 | GFP quencher 13
CCCCOc1ccc(C(=O)N(Cc2ccco2)C2CCS(=O)(=O)C2)cc1 (stereo not given)	Rin1-Abl PPI inh 9.6 | Rin1 Abl conf inactive | GFP quencher inactive
CCOc1ccc(C2C(C#N)=C(N)Oc3nc[nH]c(=O)c32)cc1 (stereo not given)	none
CCCCOP(=O)(OCCCC)C(O)c1ccc(F)cc1 (stereo not given)	none
COc1cccc(CN(C)C(=O)c2cc(S(=O)(=O)N3CCCC3)ccc2C)c1OC	Rin1-Abl PPI inh 8.9 | Rin1 Abl conf inactive | GFP quencher inactive
CCC(=O)NC(c1ccc(C)cc1)c1ccc2cccnc2c1O (stereo not given)	Rin1-Abl PPI inh 11 (no result: UCH37 inh) | Rin1 Abl conf 6.8 | GFP quencher inactive
NCCNC(=O)Cc1ccc(NC(=O)Cc2ccc(Nc3ncnc4c3ncn4[C@@H]3O[C@H](CO)[C@@H](O)[C@H]3O)cc2)cc1	Rin1-Abl PPI inh 16 | Rin1 Abl conf 28 | GFP quencher inactive
Oc1c(CN2CCCCC2)cc(Br)c2cccnc12	Rin1-Abl PPI inh 11 | Rin1 Abl conf 8.0 | GFP quencher inactive
CN(Cc1ccc(C(C)(C)C)cc1)C(=O)C1CSC2(C)CCC(=O)N12 (stereo not given)	Rin1-Abl PPI inh 12 | Rin1 Abl conf inactive | GFP quencher inactive
CCCC(=O)NC(c1ccco1)c1cc([N+](=O)[O-])c2cccnc2c1O (stereo not given)	Rin1-Abl PPI inh 9.3 | Rin1 Abl conf inactive | GFP quencher inactive
CN(CC(=O)Nc1ccc(C#N)cc1)Cc1ccc(Cl)c(Cl)c1	Rin1-Abl PPI inh 6.1 | Rin1 Abl conf inactive | GFP quencher inactive
Cc1ccc(-c2cn(-c3ccccc3)c3[n+]2CCCS3)cc1	none
C=CCn1c(SCC(=O)Nc2sccc2C(N)=O)nc2ccc(Cl)cc2c1=O	none
COc1cc(NC(=O)c2cc(-c3ccc4c(c3)OCO4)on2)cc(OC)c1OC	Rin1-Abl PPI inh 12 | Rin1 Abl conf inactive | GFP quencher inactive
COC1=C/C(=C/c2c(N)n3nc(-c4ccc(C)cc4)sc3nc2=O)C=CC1=O	none
CCC(=O)Nc1c(C)cc(C)cc1Cl	none
CC(=O)c1c(O)cc(=O)n(-c2ccccc2)c1-c1ccc(C)cc1	none
O=C(Nc1cccc2nsnc12)C1CC(=O)N(c2ccccc2)C1 (stereo not given)	Rin1-Abl PPI inh 10 | Rin1 Abl conf inactive | GFP quencher inactive
O=C(NC(=S)Nc1sc2c(c1C(=O)O)CCCC2)c1ccccc1	none (no result: UCH37 inh)
O=C(COC(=O)CNC(=O)c1ccco1)NCCN1C(=O)CSC1=O	Rin1-Abl PPI inh 5.0 | Rin1 Abl conf inactive | GFP quencher inactive
O=C(CCC1CCCN(C(=O)C2(c3ccccc3)CC2)C1)N1CCN(c2ccccn2)CC1 (stereo not given)	Rin1-Abl PPI inh 10.0 | Rin1 Abl conf inactive | GFP quencher inactive
CCCc1cc(=O)n2[nH]c(NCc3ccccc3F)nc2n1	none
C=CCn1c(SCC(=O)N2CCOCC2)nnc1C(C)NC(=O)c1ccccc1 (stereo not given)	Rin1-Abl PPI inh 7.2 | Rin1 Abl conf inactive | GFP quencher inactive
CC1CC(C)CN(CC(=O)Nc2ccc3c(c2)OCCO3)C1 (stereo not given)	Rin1-Abl PPI inh 6.3 | Rin1 Abl conf inactive | GFP quencher inactive
CCOC(=O)CCCCC(=O)c1[nH]c(=O)[nH]c1CSc1nc(C)cc(C)n1	Rin1-Abl PPI inh 68 | Rin1 Abl conf 71 | GFP quencher inactive | GFP quench DR inactive
COCCn1c(SCC(N)=O)nnc1-c1c[nH]c2ccccc12	none
O=C1N[C@@H](Cc2ccccc2)COC(=O)[C@@H](Cc2ccc(F)cc2)CC/C=C/C[C@@H]1CC(=O)N(CCO)Cc1ccccc1	none
O=C(Nc1cccc(C(F)(F)F)c1)c1cccnc1NCCO	Rin1-Abl PPI inh 6.9 | Rin1 Abl conf inactive | GFP quencher inactive
O=C(NC1CCCC1)c1cc(S(=O)(=O)N2CCCC2)ccc1Cl	Rin1-Abl PPI inh 7.6 | Rin1 Abl conf inactive | GFP quencher inactive
COC(=O)c1oc2ccc(Br)cc2c1NC(=O)CCCN1C(=O)c2ccccc2C1=O	none

High-throughput results from PubChem BioAssay.
